Published values collected from several papers.
Each line is one published result; the experiments were not run side by side.
Target: Atypical kinase COQ8B, mitochondrial (COQ8B, Homo sapiens, UniProt Q96D53)
Residues used in one study (Q96D53 1-544): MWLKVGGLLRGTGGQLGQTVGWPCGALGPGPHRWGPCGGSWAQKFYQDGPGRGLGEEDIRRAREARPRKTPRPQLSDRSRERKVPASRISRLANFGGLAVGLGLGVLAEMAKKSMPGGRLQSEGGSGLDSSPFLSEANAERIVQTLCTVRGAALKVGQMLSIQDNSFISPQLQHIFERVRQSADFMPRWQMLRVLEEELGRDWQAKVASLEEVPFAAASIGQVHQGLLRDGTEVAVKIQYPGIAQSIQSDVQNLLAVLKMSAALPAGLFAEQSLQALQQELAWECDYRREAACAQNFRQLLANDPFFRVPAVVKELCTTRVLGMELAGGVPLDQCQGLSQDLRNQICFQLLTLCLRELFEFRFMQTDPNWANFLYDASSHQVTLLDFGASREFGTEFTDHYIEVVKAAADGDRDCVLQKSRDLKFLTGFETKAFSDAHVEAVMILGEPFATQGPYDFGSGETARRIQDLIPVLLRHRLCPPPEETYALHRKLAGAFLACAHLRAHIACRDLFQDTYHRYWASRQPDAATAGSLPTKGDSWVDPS

SMILES | read-out | method | tested at | remaining binding
O=C(NCCCN1CCOCC1)c1ccc(Nc2nccc(-c3cc4ccccc4s3)n2)cc1 | binding | competition with immobilised ligand | 1 µM | 62%
COc1ccnn2ncc(-c3ccnc(N(C)C)n3)c12 | binding |  | 1 µM | 96%
O=C(c1ccc(Nc2ncc(Cl)c(-c3cc4ccccc4s3)n2)cc1)N1CCC(N2CCCC2)CC1 | binding | competition with immobilised ligand | 1 µM | 44%
CN(C)c1ncc(F)c(-c2cnn3ncccc23)n1 | binding |  | 1 µM | 73%
COCCOc1nc(-c2ccc(Cl)nc2)nc2c1CN(C(=O)c1ncn3ccccc13)CC2 | cell-free assay | competition with immobilised ligand | 0.1 µM | 100%
O=C(Nc1c[nH]nc1C(=O)NC1CCNCC1)c1cc(F)cc(F)c1 | binding | competition with immobilised ligand | 1 µM | 100%
CS(=O)(=O)N1CCCC(NC(=O)[C@H](CCC2CCCCC2)NC(=O)c2ccc(CNC(=O)c3cnc4ccccn34)cc2)C1 (stereo partly shown) | cell-free assay | competition with immobilised ligand | 0.1 µM | 100%
c1cncc(-c2cccc(Nc3nccc(NC4CCCCC4)n3)c2)c1 | binding | competition with immobilised ligand | 10 µM | 24%
CN(C)c1nccc(-c2cnc3ncccn23)n1 | binding |  | 1 µM | 75%
Cc1nc(N2CC[C@@H](O)C2)ncc1-c1cc(C(F)(F)F)cc2[nH]ncc12 | cell-free assay | competition with immobilised ligand | 1 µM | 100%
CCN1CCN(Cc2ccc(C(=O)Nc3ccc(C)c(Oc4ccc5c(c4)CC(=O)N5)c3)cc2C(F)(F)F)CC1 | binding | competition with immobilised ligand | 1 µM | 80%
C[C@@H]1CCN(c2nccc(-c3cnn4ncccc34)n2)C1 | binding |  | 1 µM | 89%
CNC(=O)Nc1ccc2c(c1)[C@@]1(CC2)OC(=O)N(CC(=O)N(Cc2ccc(F)cc2)[C@@H](C)C(F)(F)F)C1=O | cell-free assay | competition with immobilised ligand | 1 µM | 95%
COc1ncc2cc3ccccc3nc2c1C#N | cell-free assay | competition with immobilised ligand | 5 µM | 100%
Cc1cnc(Nc2ccc(C(=O)N3CCC(N4CCCC4)CC3)cc2)nc1-c1cc2ccccc2s1 | binding | competition with immobilised ligand | 1 µM | 34%
CCS(=O)(=O)c1cc2cc(C[C@@](O)(CC(C)(C)c3ccc(F)cc3C(N)=O)C(F)(F)F)[nH]c2cn1 | cell-free assay | competition with immobilised ligand | 1 µM | 100%
N[C@@H]1CCN(c2nccc(-c3cnn4ncccc34)n2)C1 | binding |  | 1 µM | 100%
C[C@@H]1CN(c2cc(-c3n[nH]c4ccc(OC5(C)CC5)cc34)ncn2)C[C@H](C)O1 | cell-free assay | competition with immobilised ligand | 0.1 µM | 72%
F[C@@H]1CCN(c2nccc(-c3cnn4ncccc34)n2)C1 | binding |  | 1 µM | 79%
CNC(=O)[C@@H]1CC[C@@H](n2c(-c3ccc4cnccc4c3)nc3ccc(C(=O)NCc4cccc(C(N)=O)c4)cc32)C1 | binding | competition with immobilised ligand | 1 µM | 99%
CN(CCCC(F)(F)F)c1nccc(-c2cnn3ncccc23)n1 | binding |  | 1 µM | 84%
O=C(NCCCC1CCCCC1)c1ccc(CNC(=O)c2cnn(-c3ccccc3)c2C(F)(F)F)cc1 | cell-free assay | competition with immobilised ligand | 0.1 µM | 100%
